According to ChEMBL document CHEMBL4390647, “Efficient click chemistry towards novel 1H-1,2,3-triazole-tethered 4H-chromene-d-glucose conjugates: Design, synthesis and evaluation of in vitro antibacterial, MRSA and antifungal activities” (Eur J Med Chem, 2019):
In brackets after ≈: the same amount, converted by molar mass.

What was measured:
[1] = system: Bacillus subtilis; experiment: Antibacterial activity against Bacillus subtilis ATCC 11774 after 18 to 20 hrs by microbroth dilution method; assay type: functional
In short: (§1)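 Inoculum from a 4–6-h broth adjusted to 0.5 McFarland, final 5 × 10⁵ CFU/mL. Incubation at 35°C for 18–20 h. MIC taken as the lowest concentration giving complete inhibition of visible growth; three experiments.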

[2] = system: Staphylococcus aureus; experiment: Antibacterial activity against Staphylococcus aureus ATCC 11632 after 18 to 20 hrs by microbroth dilution method; assay type: functional; in short: as §1
[3] = system: Staphylococcus epidermidis; experiment: Antibacterial activity against Staphylococcus epidermidis ATCC 12228 after 18 to 20 hrs by microbroth dilution method; assay type: functional; in short: as §1
[4] = system: Escherichia coli; experiment: Antibacterial activity against Escherichia coli ATCC 25922 measured after 18 to 20 hrs by microbroth dilution method; assay type: functional; in short: as §1
[5] = system: Klebsiella pneumoniae; experiment: Antibacterial activity against measured after Klebsiella pneumoniae ATCC 4352 measured after 18 to 20 hrs by microbroth dilution method; assay type: functional; in short: as §1
[6] = system: Pseudomonas aeruginosa; experiment: Antibacterial activity against Pseudomonas aeruginosa […] measured after 18 to 20 hrs by microbroth dilution method; assay type: functional; in short: as §1
[7] = system: Salmonella typhimurium; experiment: Antibacterial activity against Salmonella typhimurium ATCC 14028 measured after 18 to 20 hrs by microbroth dilution method; assay type: functional, Salmonella enterica subsp. enterica serovar Typhimurium; details: Salmonella enterica; in short: as §1
[8] = system: Staphylococcus aureus; experiment: Antibacterial activity against Staphylococcus aureus MRSA198 clinical isolate-3 measured after 18 to 20 hrs by microbroth dilution method; assay type: functional; details: MRSA198 isolate-3
[9] = system: Aspergillus niger; experiment: Antifungal activity against Aspergillus niger ATCC 439 measured after 72 hrs by agar dilution method; assay type: functional; details: ATCC 439, 72 h
In short: (§2)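 Agar dilution on Sabouraud dextrose agar, with compounds at […] to 0.78 μM in twofold steps. Fungal suspensions at 10 CFU/mL as printed were applied to the compound-containing plates. Incubation at 35°C; MIC read after 72 h. Three experiments.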

[10] = system: Aspergillus flavus; experiment: Antifungal activity against Aspergillus flavus ATCC 204304 measured after 72 hrs by agar dilution method; assay type: functional; details: ATCC 204304, 72 h; in short: as §2
[11] = system: Candida albicans; experiment: Antifungal activity against Candida albicans ATCC 7754 after 72 hrs by agar dilution method; assay type: functional; details: ATCC 7754, 72 h; in short: as §2
[12] = system: Saccharomyces cerevisiae; experiment: Antifungal activity against Saccharomyces cerevisiae SH 20 after 72 hrs by agar dilution method; assay type: functional; details: SH 20, 72 h; in short: as §2
[13] = Cytotoxicity against mouse RAW264.7 cells assessed as growth inhibition at 50 ug/mL after 120 hrs by MTT assay relative to control; assay type: cell-based; details: read-out: GI
In short: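 RAW 264.7 mouse macrophages were seeded at 25,000 cells/well and left to attach overnight. Compound in DMSO was added from a 200× concentrate, in duplicate wells, to a 50 μg/mL test level; DMSO served as control. Exposure 120 h at 37°C in 5% CO₂. MTT (4 mg/mL in PBS) was added for 4 h, formazan dissolved in DMSO, and absorbance read at 560 nm. Viability expressed as % of untreated cells, mean ± SE of at least three independent experiments.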

[14] = system: Staphylococcus aureus; experiment: Antibacterial activity against Staphylococcus aureus MRSA198 clinical isolate-1 measured after 18 to 20 hrs by microbroth dilution method; assay type: functional; details: MRSA198 isolate-1
[15] = system: Staphylococcus aureus; experiment: Antibacterial activity against Staphylococcus aureus MRSA198 clinical isolate-2 measured after 18 to 20 hrs by microbroth dilution method; assay type: functional; details: MRSA198 isolate-2

Row | SMILES | MIC [1] [µM] | MIC [2] [µM] | MIC [3] [µM] | MIC [4] [µM] | MIC [5] [µM] | MIC [6] [µM] | MIC [7] [µM] | MIC [8] [µM] | MIC [9] [µM] | MIC [10] [µM] | MIC [11] [µM] | MIC [12] [µM] | MIC [14] [µM] | MIC [15] [µM] | inhibition at 120 h, 50 ug/mL [13] [%]
1 | CC(=O)OC[C@H]1O[C@@H](n2cc(COc3ccc4c(c3)OC(N)=C(C#N)C4c3ccccc3[N+](=O)[O-])nn2)[C@H](OC(C)=O)[C@@H](OC(C)=O)[C@@H]1OC(C)=O (some centres not stated) | 100 (≈ 72.1 µg/mL) | 6.25 (≈ 4.5 µg/mL) | 12.5 (≈ 9.01 µg/mL) | 50 (≈ 36 µg/mL) | 400 (≈ 288 µg/mL) | 400 (≈ 288 µg/mL) | – | 3.12 (≈ 2.25 µg/mL) | 400 (≈ 288 µg/mL) | 6.25 (≈ 4.5 µg/mL) | 50 (≈ 36 µg/mL) | – | 6.25 (≈ 4.5 µg/mL) | 1.56 (≈ 1.12 µg/mL) | 15.4
2 | COc1cc(OC)cc(C2C(C#N)=C(N)Oc3cc(OCc4cn([C@@H]5O[C@H](COC(C)=O)[C@@H](OC(C)=O)[C@H](OC(C)=O)[C@H]5OC(C)=O)nn4)ccc32)c1 (some centres not stated) | 50 (≈ 36.8 µg/mL) | 100 (≈ 73.6 µg/mL) | 3.12 (≈ 2.3 µg/mL) | 100 (≈ 73.6 µg/mL) | 100 (≈ 73.6 µg/mL) | – | 50 (≈ 36.8 µg/mL) | 200 (≈ 147 µg/mL) | 100 (≈ 73.6 µg/mL) | 50 (≈ 36.8 µg/mL) | 25 (≈ 18.4 µg/mL) | 6.25 (≈ 4.6 µg/mL) | 400 (≈ 294 µg/mL) | 400 (≈ 294 µg/mL) | 19.5
3 | COc1cccc(OC)c1C(=O)N[C@@H]1C(=O)N2[C@@H]1SC(C)(C)[C@@H]2C(=O)O [METHICILLIN] | 400 (≈ 152 µg/mL) | 400 (≈ 152 µg/mL) | 400 (≈ 152 µg/mL) | 400 (≈ 152 µg/mL) | 400 (≈ 152 µg/mL) | 400 (≈ 152 µg/mL) | 400 (≈ 152 µg/mL) | – | – | – | – | – | – | – | –
4 | Clc1ccc(COC(Cn2ccnc2)c2ccc(Cl)cc2Cl)c(Cl)c1 (configuration not stated) [MICONAZOLE] | – | – | – | – | – | – | – | – | 1.56 (≈ 0.649 µg/mL) | 1.56 (≈ 0.649 µg/mL) | 3.12 (≈ 1.3 µg/mL) | 3.12 (≈ 1.3 µg/mL) | – | – | –
5 | CN[C@H](CC(C)C)C(=O)N[C@H]1C(=O)N[C@@H](CC(N)=O)C(=O)N[C@H]2C(=O)N[C@H]3C(=O)N[C@H](C(=O)N[C@H](C(=O)O)c4cc(O)cc(O)c4-c4cc3ccc4O)[C@H](O)c3ccc(c(Cl)c3)Oc3cc2cc(c3O[C@@H]2O[C@H](CO)[C@@H](O)[C@H](O)[C@H]2O[C@H]2C[C@](C)(N)[C@H](O)[C@H](C)O2)Oc2ccc(cc2Cl)[C@H]1O [VANCOMYCIN] | 0.78 (≈ 1.13 µg/mL) | 1.56 (≈ 2.26 µg/mL) | 3.12 (≈ 4.52 µg/mL) | 3.12 (≈ 4.52 µg/mL) | 3.12 (≈ 4.52 µg/mL) | 3.12 (≈ 4.52 µg/mL) | 3.12 (≈ 4.52 µg/mL) | 1.56 (≈ 2.26 µg/mL) | – | – | – | – | 1.55 (≈ 2.25 µg/mL) | 1.56 (≈ 2.26 µg/mL) | –

Second part, led by results:

Row | MIC [1] [µM] | MIC [2] [µM] | MIC [3] [µM] | MIC [4] [µM] | MIC [5] [µM] | MIC [6] [µM] | MIC [7] [µM] | MIC [8] [µM] | MIC [9] [µM] | MIC [10] [µM] | MIC [11] [µM] | MIC [12] [µM] | MIC [14] [µM] | MIC [15] [µM] | SMILES | inhibition at 120 h, 50 ug/mL [13] [%]
6 | 200 (≈ 141 µg/mL) | 400 (≈ 282 µg/mL) | 100 (≈ 70.6 µg/mL) | 200 (≈ 141 µg/mL) | 6.25 (≈ 4.41 µg/mL) | 400 (≈ 282 µg/mL) | 100 (≈ 70.6 µg/mL) | 400 (≈ 282 µg/mL) | 400 (≈ 282 µg/mL) | 1.56 (≈ 1.1 µg/mL) | 400 (≈ 282 µg/mL) | 25 (≈ 17.6 µg/mL) | – | – | COc1cccc(C2C(C#N)=C(N)Oc3cc(OCc4cn([C@@H]5O[C@H](COC(C)=O)[C@@H](OC(C)=O)[C@H](OC(C)=O)[C@H]5OC(C)=O)nn4)ccc32)c1 (some centres not stated) | 25.1
7 | 50 (≈ 36.8 µg/mL) | 1.56 (≈ 1.15 µg/mL) | 25 (≈ 18.4 µg/mL) | – | 12.5 (≈ 9.2 µg/mL) | – | 50 (≈ 36.8 µg/mL) | 6.25 (≈ 4.6 µg/mL) | 400 (≈ 294 µg/mL) | – | 12.5 (≈ 9.2 µg/mL) | 50 (≈ 36.8 µg/mL) | 1.56 (≈ 1.15 µg/mL) | 1.56 (≈ 1.15 µg/mL) | COc1ccc(C2C(C#N)=C(N)Oc3cc(OCc4cn([C@@H]5O[C@H](COC(C)=O)[C@@H](OC(C)=O)[C@H](OC(C)=O)[C@H]5OC(C)=O)nn4)ccc32)c(OC)c1 (some centres not stated) | 12.4
8 | 100 (≈ 71.9 µg/mL) | 100 (≈ 71.9 µg/mL) | – | 12.5 (≈ 8.98 µg/mL) | – | 1.56 (≈ 1.12 µg/mL) | 50 (≈ 35.9 µg/mL) | 200 (≈ 144 µg/mL) | – | 12.5 (≈ 8.98 µg/mL) | 12.5 (≈ 8.98 µg/mL) | 100 (≈ 71.9 µg/mL) | 400 (≈ 287 µg/mL) | 400 (≈ 287 µg/mL) | CC(=O)OC[C@H]1O[C@@H](n2cc(COc3ccc4c(c3)OC(N)=C(C#N)C4c3ccc(N(C)C)cc3)nn2)[C@H](OC(C)=O)[C@@H](OC(C)=O)[C@@H]1OC(C)=O (some centres not stated) | 19.6
9 | 3.12 (≈ 1.03 µg/mL) | 3.12 (≈ 1.03 µg/mL) | 3.12 (≈ 1.03 µg/mL) | 1.56 (≈ 0.517 µg/mL) | 1.56 (≈ 0.517 µg/mL) | 1.56 (≈ 0.517 µg/mL) | 1.56 (≈ 0.517 µg/mL) | – | – | – | – | – | – | – | O=C(O)c1cn(C2CC2)c2cc(N3CCNCC3)c(F)cc2c1=O [CIPROFLOXACIN] | –
